# From article PMC3880025 (ACS nano, 2013)
# Assays:
# [1] = tested on: A549 cells; test: Cellular viability after exposure to QD-peptide conjugates; assay type: cell-based, human; details: exposure to 100 nM of 75 peptide/QD
# [2] = tested on: HEK 293 cells; test: as above; assay type: cell-based, human; details: exposure to 100 nM of 75 peptide/QD
# [3] = tested on: Primary human dermal fibroblasts; test: as above; assay type: cell-based; details: exposure to 100 nM of 75 peptide/QD
# [4] = tested on: COS-1 cells; test: Semi-quantitative imaging assay of QD uptake and endosomal escape; assay type: cell-based, African Green Monkey
# [5] = tested on: COS-1 cells; test: Cellular viability after exposure to QD-peptide conjugates; assay type: cell-based, African Green Monkey
# [6] = tested on: PC12 cells; test: as above; assay type: cell-based, rat; details: exposure to 100 nM of 75 peptide/QD
# [7] = tested on: Hela cells; test: as above; assay type: cell-based, human; details: exposure to 100 nM of 75 peptide/QD
# [8] = tested on: cultured cells; details: preliminary screening of QD cellular delivery; cited from earlier work
# [9] = tested on: Primary human dermal fibroblasts; test: Semi-quantitative imaging assay of QD uptake and endosomal escape; assay type: cell-based
# Summary of the method: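 Peptides were self-assembled onto 550 nm CdSe/ZnS QDs in DMEM with 25 mM HEPES at 25°C for 20–30 min (QDs typically 80–150 nM final). Cells on fibronectin-coated coverglass were exposed for 2 h at 37°C with Tf-Cy5 (50 µg/mL) to mark endosomes, then washed, cultured 48 h, fixed in 3.7% paraformaldehyde and DAPI-stained. Individual cells were imaged and classed for QD uptake (none/low/moderate/high) and endosomal escape.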
substance,measurement,setting,value
WG•(Dap^Pal)•VKIKK•P9•GG•H6 [JB577],Cellular viability (%),[1],96 ±3%
same,Cellular viability (%),[2],87 ±5%
same,Cellular viability (%),[3],92 ±6%
same,% Escape in cells with uptake,"[4]; 100 nM 550 nm QDs, 75 peptides/QD, 2 h incubation, 48 h culture",~ 77%
same,"Endosomal escape / intracellular localization of QDs, result in words","[4]; QD-peptide conjugates, SAR comparison with JB577",well-dispersed throughout the cytosol
same,Overall uptake/escape: QD uptake class,"[4]; first word of the cell, 100 nM QDs, 75 peptides/QD, 48 h culture",high/high (high (>60% uptake))
same,"Cellular viability, continuous 48 h exposure, peptide alone",[5]; continuous 48 h exposure to peptide alone,87±7%
same,"Cellular viability, continuous 48 h exposure, QD conjugates",[5]; continuous 48 h exposure to peptide-QD conjugates,97±6%
same,Cellular viability (%),[5]; exposure to 100 nM of 75 peptide/QD,98 ±4%
same,Cellular viability (%),[6],97 ±10%
same,Cellular viability (%),[7],98 ±1%
same,Time after delivery at which cytosolic release peaked,[8],~ 48 h
same,Time of endocytic uptake of QDs,[8],1 to 2 h
same,Overall uptake/escape: QD uptake class,[9]; first word of the cell,high (high (>60% uptake))
same,Overall uptake/escape: endosomal escape class,[9]; second word of the cell,moderate (moderate (30–70%))
